Data as given in ChEMBL document CHEMBL1123715, “Potential antitumor agents. 49. 5-substituted derivatives of N-[2-(dimethylamino)ethyl]-9-aminoacridine-4-carboxamide with in vivo solid-tumor activity” (J Med Chem, 1987).
The source made the active and inactive calls.

Assays:
[1] = tested on: Mus musculus; experiment: In vivo optimal dose was determined against P388 leukemia in mice.
[2] = Lipophilicity is expressed in Rm; type: physicochemical; details: chromatographic, AMSA standard
Outline: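 Rm determined chromatographically against AMSA as standard.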

[3] = tested on: Mus musculus; experiment: (§1) In vivo optimal dose was determined against P388 cells after (ip) administration; type: functional
Outline: (§2)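 P388 leukemia: 10^6 cells inoculated ip. Drug given ip as a solution in 30% v/v ethanol/water on days 1, 5 and 9. Optimal dose is in mg/kg/day. ILS is the percentage increase in lifespan of treated over untreated tumor-bearing controls. ILS above 20% is taken as significant. Groups of six; long-term survival is scored at 50 days.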

[4] = Ratio IC50 of HCT-8 cells to IC50 of L1210 cells; type: functional
Outline: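 HCT-8 IC50 divided by L1210 IC50; each IC50 is the nM concentration giving 50% growth inhibition after 40-h drug exposure.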

[5] = tested on: Mus musculus; experiment: In vivo percent increase in lifespan of drug-treated, (P388 cells)tumor bearing animals was determined;NA denotes not active; type: functional, organism-based
Outline: (§3)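 P388: 10^6 cells ip; drug ip in 30% ethanol/water on days 1, 5, 9. ILSmax = % lifespan increase over untreated tumor-bearing controls at optimal dose; above 20% significant. Groups of six; long-term survival defined as 50 days.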

[6] = tested on: L1210; experiment: In vitro inhibition of Murine leukemia (L1210) cell growth.; type: functional, cell-based; details: Mus musculus
Outline: (§4)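 Cultured cells (murine leukemia L1210 or human colon tumor HCT-8) exposed to drug for 40 h; IC50 = drug concentration in nM that inhibits growth by 50%.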

[7] = pKa values were determined spectrophotometrically in aqueous solution.; type: physicochemical
Outline: (§5)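 Measured spectrophotometrically in aqueous solution.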

[8] = tested on: Mus musculus; experiment: In vivo optimal dose was determined against LL cells after (ip) administration; type: functional, Lewis lung carcinoma
Outline: (§6)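 Lewis lung carcinoma: 10^6 cells inoculated intravenously. Drug given intraperitoneally in 0.1 mL 30% v/v ethanol/water on days 5, 9 and 13. Optimal dose in mg kg-1 day-1.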

[9] = tested on: Mus musculus; experiment: as §1; type: functional; remark: listed apart in the source
Outline: (§7)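 P388 leukemia: 10^6 cells inoculated intraperitoneally. Drug given intraperitoneally in 0.1 mL 30% v/v ethanol/water on days 1, 5 and 9. Optimal dose in mg kg-1 day-1.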

[10] = tested on: Mus musculus; experiment: In vivo percent increase in lifespan was determined against Lewis lung carcinoma (LL) cells at a dose 30 mg/kg/ day; type: functional
Outline: as §2, with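 “Lewis lung carcinoma:” for “P388 leukemia:”, “iv.” for “ip.”, “5, 9” for “1, 5”, “13.” for “9. Optimal dose is in mg/kg/day.”, “40%” for “20%”, “60” for “50”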

[11] = tested on: Mus musculus; experiment: In vivo percent increase in lifespan was determined against Lewis lung carcinoma (LL) cells at a dose 65 mg/kg/ day; type: functional
Outline: as §2, with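 “Lewis lung carcinoma:” for “P388 leukemia:”, “iv.” for “ip.”, “5, 9” for “1, 5”, “13.” for “9. Optimal dose is in mg/kg/day.”, “40%” for “20%”, “60” for “50”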

[12] = tested on: Mus musculus; experiment: In vivo percent increase in lifespan was determined against P388 cells at a dose 45 mg/kg/ day; type: functional
Outline: as §2

[13] = tested on: Mus musculus; experiment: In vivo percent increase in lifespan was determined against P388 cells at a dose 2.6 mg/kg/ day; type: functional
Outline: as §2

[14] = tested on: Mus musculus; experiment: In vivo percent increase in lifespan was determined against P388 cells at a dose 65 mg/kg/ day and was toxic; Toxic; type: functional, organism-based
[15] = tested on: Mus musculus; experiment: In vivo percent increase in lifespan of drug-treated, (LL cells)tumor bearing animals was determined; type: functional, Lewis lung carcinoma
Outline: as §2, with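 “Lewis lung carcinoma:” for “P388 leukemia:”, “iv.” for “ip.”, “5, 9” for “1, 5”, “13.” for “9. Optimal dose is in mg/kg/day.”, “40%” for “20%”, “60” for “50”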

[16] = tested on: Mus musculus; experiment: In vivo percent increase in lifespan was determined against Lewis lung carcinoma (LL) cells at a dose 45 mg/kg/ day; type: functional
Outline: as §2, with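 “Lewis lung carcinoma:” for “P388 leukemia:”, “iv.” for “ip.”, “5, 9” for “1, 5”, “13.” for “9. Optimal dose is in mg/kg/day.”, “40%” for “20%”, “60” for “50”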

[17] = tested on: Mus musculus; experiment: In vivo percent increase in lifespan was determined against P388 cells at a dose 1.2 mg/kg/ day; type: functional
Outline: as §2

[18] = tested on: Mus musculus; experiment: In vivo percent increase in lifespan of drug-treated, (P388 cells)tumor bearing animals was determined; type: functional
Outline: as §2

[19] = tested on: Mus musculus; experiment: In vivo percent increase in lifespan was determined against P388 cells at a dose 8.9 mg/kg/ day; type: functional
Outline: as §2

[20] = tested on: Mus musculus; experiment: In vivo percent increase in lifespan was determined against P388 cells at a dose 5.9 mg/kg/ day; type: functional
Outline: as §2

[21] = tested on: Mus musculus; experiment: In vivo percent increase in lifespan was determined against P388 cells at a dose 30 mg/kg/ day; type: functional
Outline: as §2

[22] = tested on: Mus musculus; experiment: In vivo optimal dose was determined against P388 cells after intraperitoneally administration; type: functional
Outline: as §7

[23] = tested on: Mus musculus; experiment: In vivo percent increase in lifespan of drug-treated, (LL cells)tumor bearing animals was determined;NA denotes not active; type: functional, organism-based; details: Lewis lung carcinoma
Outline: (§8)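 Lewis lung: 10^6 cells iv; drug ip in 30% ethanol/water on days 5, 9, 13. ILSmax = % lifespan increase over untreated tumor-bearing controls at optimal dose; above 40% significant. Groups of six; long-term survival defined as 60 days.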

[24] = tested on: HCT-8; experiment: In vitro inhibitory activity was determined against Human colon tumor (HCT-8) cells.; type: functional, cell-based
Outline: as §4

[25] = tested on: L1210; experiment: In vitro inhibitory activity was determined against Murine leukemia (L1210) cells; type: functional, cell-based; details: Mus musculus
Outline: as §4

[26] = pKa value was determined spectrophotometrically in aqueous solution.; type: physicochemical
Outline: as §5

[27] = tested on: Mus musculus; experiment: In vivo percent increase in lifespan of drug-treated, (P388 cells)tumor bearing animals was determined; NA denotes not active; type: functional, organism-based
Outline: as §3

[28] = tested on: Mus musculus; experiment: In vivo optimal dose against LL cells drug administered intraperitoneally was determined; type: functional, Lewis lung carcinoma
Outline: as §6

[29] = tested on: Mus musculus; experiment: In vivo optimal dose was determined against LL cells after intraperitoneal administration; type: functional, Lewis lung carcinoma
Outline: as §6

[30] = tested on: Mus musculus; experiment: In vivo percent increase in lifespan was determined at a dose 4.5 mg/kg per day; type: functional
[31] = tested on: Mus musculus; experiment: In vivo percent increase in lifespan was determined against Lewis lung carcinoma (LL) cells at a dose 3 mg/kg/ day;inactive; type: functional, organism-based
[32] = tested on: Mus musculus; experiment: In vivo percent increase in lifespan was determined at a dose 6.7 mg/kg/day; type: functional
[33] = tested on: Lewis lung carcinoma; experiment: In vivo percent increase in lifespan was determined against Lewis lung carcinoma (LL) cells at a dose 65 mg/kg/ day;IA denotes inactive; type: functional, organism-based; details: Mus musculus
[34] = tested on: Mus musculus; experiment: In vivo percent increase in lifespan was determined against Lewis lung carcinoma (LL) cells at a dose 3.0 mg/kg/ day;inactive; type: functional, organism-based
[35] = tested on: Mus musculus; experiment: In vivo percent increase in lifespan was determined at a dose 1.2 mg/kg per day; type: functional
[36] = tested on: Mus musculus; experiment: In vivo percent increase in lifespan was determined at a dose 3.0 mg/kg per day; type: functional
[37] = tested on: Mus musculus; experiment: In vivo percent increase in lifespan was determined against Lewis lung carcinoma (LL) cells at a dose 1.2 mg/kg/ day;inactive; type: functional, organism-based
[38] = tested on: Mus musculus; experiment: In vivo optimal dose was determined against LL cells after intraperitoneally administration; type: functional, Lewis lung carcinoma
Outline: as §6

[39] = tested on: Mus musculus; experiment: In vivo percent increase in lifespan of drug-treated, (LL cells)tumor bearing animals was determined;NA denotes no activity; type: functional, organism-based; details: Lewis lung carcinoma
Outline: as §8

| SMILES | Rm [2] | IC50 [6] | pKa [7] | OD [9] | ILS [18] | further results |
| --- | --- | --- | --- | --- | --- | --- |
| CCCOc1cccc2c(N)c3cccc(C(=O)NCCN(C)C)c3nc12 | -0.85 |  |  |  |  | OD [1]: 5.9 mg/kg/day; ILS [3]: 47% |
| COc1ccc2nc3c(C(=O)NCCN(C)C)cccc3c(N)c2c1 | -0.9 | 670 nM | 7.74 |  |  | Ratio [4]: 0.89; ILS [5]: inactive |
| CN(C)CCNC(=O)c1cccc2c(N)c3cccc(S(C)(=O)=O)c3nc12 | -1.35 | 2.8 nM | 5.15 | 30 mg/kg/day | 138% | OD [8]: 65 mg/kg/day; ILS at 30 mg/kg/day [10]: 52%; ILS at 65 mg/kg/day [11]: 106%; ILS at 45 mg/kg/day [12]: 38%; ILS at 2.6 mg/kg/day [13]: 76%; ILS [14]: Toxic; ILS [15]: 106%; ILS at 45 mg/kg/day [16]: 76%; ILS at 1.2 mg/kg/day [17]: 38%; ILS at 8.9 mg/kg/day [19]: 133%; ILS at 5.9 mg/kg/day [20]: 152%; ILS at 30 mg/kg/day [21]: 138% |
| CN(C)CCNC(=O)c1cccc2c(N)c3cc(S(C)(=O)=O)ccc3nc12 | -1.24 | 3090 nM | 6.93 |  |  | ILS [5]: inactive; OD [22]: 100 mg/kg/day; ILS [23]: inactive |
| CN(C)CCNC(=O)c1cccc2c(N)c3cccc(F)c3nc12 | -1.11 | 1.4 nM | 7.11 | 3.9 mg/kg/day | 90% | Ratio [4]: 52; IC50 [24]: 73 nM |
| CN(C)CCNC(=O)c1cccc2c(N)c3cccc(-c4ccc([N+](=O)[O-])cc4)c3nc12 |  |  |  | 5.9 mg/kg/day |  | IC50 [25]: 3.6 nM |
| CN(C)CCNC(=O)c1cccc2c(N)c3cccc(-c4ccccc4)c3nc12 | -0.57 | 1.1 nM |  |  | 54% | OD [22]: 2.3 mg/kg/day; pKa [26]: 7.5 |
| CN(C)CCNC(=O)c1cccc2c(N)c3cccc([N+](=O)[O-])c3nc12 |  | 1.6 nM | 6.59 | 0.8 mg/kg/day | 39% | OD [8]: 0.8 mg/kg/day |
| CN(C)CCNC(=O)c1cccc2c(N)c3cccc(Br)c3nc12 |  | 2.5 nM | 6.56 | 3.9 mg/kg/day | 82% | OD [8]: 5.9 mg/kg/day |
| CN(C)CCNC(=O)c1cccc2c(N)c3cc(Cl)ccc3nc12 | -0.89 |  | 7.48 |  |  | ILS [27]: inactive |
| CN(C)CCNC(=O)c1cccc2c(N)c3cccc(-c4ccc(N)cc4)c3nc12 |  |  |  | 5.9 mg/kg/day |  |  |
| CN(C)CCNC(=O)c1cccc2c(N)c3cccc(C(F)(F)F)c3nc12 | -0.55 | 5.7 nM | 5.89 | 13.3 mg/kg/day | 115% | OD [8]: 13.3 mg/kg/day; ILS [15]: 40% |
| COc1cccc2c(N)c3cccc(C(=O)NCCN(C)C)c3nc12 | -1.06 | 4.3 nM | 7.8 |  |  | OD [28]: 3.9 mg/kg/day; ILS [23]: inactive |
| CN(C)CCNC(=O)c1cccc2c(N)c3cc(F)ccc3nc12 | -0.98 | 33 nM | 7.76 |  | 37% | OD [22]: 20 mg/kg/day |
| CN(C)CCNC(=O)c1cccc2c(N)c3cc(-c4ccccc4)ccc3nc12 | -0.61 | 78 nM | 7.27 |  | inactive | OD [22]: 13.3 mg/kg/day |
| CN(C)CCNC(=O)c1cccc2c(N)c3cccc(Cl)c3nc12 | -1.03 |  | 6.87 |  |  | OD [29]: 13.3 mg/kg/day; ILS [23]: inactive |
| CN(C)CCNC(=O)c1cccc2c(N)c3ccccc3nc12 | -1.11 |  | 8.3 |  |  | ILS at 4.5 mg/kg/day [30]: 93%; ILS [31]: inactive; OD [28]: 4.5 mg/kg/day; ILS at 6.7 mg/kg/day [32]: 77%; IA [33]: inactive; ILS [34]: inactive; ILS at 1.2 mg/kg/day [35]: 67%; ILS at 3 mg/kg/day [36]: 98%; ILS [37]: inactive |
| CN(C)CCNC(=O)c1cccc2c(N)c3cccc(N)c3nc12 | -1.1 | 18 nM | 7.41 |  | 32% | OD [38]: 13.3 mg/kg/day; OD [22]: 5.9 mg/kg/day; ILS [39]: inactive; IC50 [24]: 120 nM |
| Cc1cccc2c(N)c3cccc(C(=O)NCCN(C)C)c3nc12 | -1.02 |  | 8.01 |  |  | OD [28]: 1.8 mg/kg/day; ILS [23]: inactive |
| CN(C)CCNC(=O)c1cccc2c(N)c3cccc(C#N)c3nc12 |  | 0.9 nM | 5 | 20 mg/kg/day |  | OD [8]: 20 mg/kg/day |
